In brackets after ≈: the same amount, converted by molar mass. Activity calls are given as the source filed them. The rule behind the calls is not given here.
Legend:
NUGC-3 = experiment: Antiproliferative activity against human NUGC3 cells by SRB assay; format: functional
In short: (§1)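 Cells from exponential-phase cultures were trypsinized, counted and plated. Fixation used cold 10% TCA for 1 h at 4 °C, then water washes. Staining was 0.1% SRB in 1% acetic acid for at least 15 min, followed by 1% acetic acid rinses. Dye was solubilized in 10 mM unbuffered Tris base and absorbance read at 540 nm.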

MDA-MB-231 = experiment: Antiproliferative activity against human MDA-MB-231 cells by SRB assay; format: functional
In short: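 Trypsinized exponential-phase cells were plated at densities chosen for exponential growth over a 5-day assay. Cells were fixed with cold 10% TCA for 1 h at 4 °C, water-washed, stained at least 15 min with 0.1% SRB in 1% acetic acid, and rinsed with 1% acetic acid. Bound dye was solubilized in 10 mM unbuffered Tris base and OD read at 540 nm.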

SK-HEP1 = experiment: Antiproliferative activity against human SKHEP1 cells by SRB assay; format: functional; in short: as §1
[1] = molecular target: RAF proto-oncogene serine/threonine-protein kinase (Homo sapiens) (UniProt P04049); experiment: Inhibition of Raf1 at 50 uM by liquid scintillation counting
RAF proto-oncogene serine/threonine-protein kinase (Homo sapiens), sequence (P04049 whole entry): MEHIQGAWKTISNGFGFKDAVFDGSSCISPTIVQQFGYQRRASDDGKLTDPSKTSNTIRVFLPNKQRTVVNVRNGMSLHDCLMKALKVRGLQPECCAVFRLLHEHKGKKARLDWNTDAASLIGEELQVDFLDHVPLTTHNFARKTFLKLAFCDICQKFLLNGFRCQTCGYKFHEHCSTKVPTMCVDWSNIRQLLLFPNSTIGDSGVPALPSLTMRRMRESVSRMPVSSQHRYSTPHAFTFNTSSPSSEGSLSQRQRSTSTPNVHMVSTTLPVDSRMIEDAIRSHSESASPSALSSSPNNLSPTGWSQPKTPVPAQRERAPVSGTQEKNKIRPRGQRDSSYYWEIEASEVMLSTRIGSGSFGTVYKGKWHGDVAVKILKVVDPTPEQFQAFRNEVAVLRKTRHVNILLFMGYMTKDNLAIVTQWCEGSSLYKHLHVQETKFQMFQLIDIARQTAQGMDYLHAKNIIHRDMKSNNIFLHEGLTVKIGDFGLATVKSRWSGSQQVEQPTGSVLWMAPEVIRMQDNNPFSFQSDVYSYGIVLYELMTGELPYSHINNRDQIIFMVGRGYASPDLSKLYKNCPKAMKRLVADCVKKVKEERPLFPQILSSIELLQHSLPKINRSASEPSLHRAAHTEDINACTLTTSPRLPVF
In short: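 Raf-1 and its substrate MEK were diluted together in buffer (20 mM MOPS pH 7.2, 25 mM β-glycerol phosphate, 5 mM EGTA, 1 mM orthovanadate, 1 mM DTT), with compound in 1% final DMSO. Reaction was started with [γ-33P]ATP (1000–3000 dpm/pmol) and run at 32 °C, usually 22 min. Samples went to phosphocellulose mats, were washed with 1% phosphoric acid and counted by scintillation; % inhibition is the mean of three experiments.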

| SMILES | GI50 (NUGC-3) [µg/mL] | GI50 (MDA-MB-231) [µg/mL] | GI50 (SK-HEP1) [µg/mL] | Activity [1] | inhibition [1] [%] |
| --- | --- | --- | --- | --- | --- |
| O=C(Nc1ccccc1)Nc1nc2ccc(F)cc2s1 | > 10 | > 10 | > 10 |  |  |
| COc1cccc2sc(NC(=O)c3ccc(C(F)(F)F)cc3)nc12 | > 10 | > 10 | > 10 |  |  |
| O=C(Nc1nc2ccc([N+](=O)[O-])cc2s1)c1ccc(C(F)(F)F)cc1 | 1.65 (≈ 4.49 µM) | 1.89 (≈ 5.15 µM) | 2.1 (≈ 5.72 µM) |  |  |
| Cc1cc(C)c2sc(NC(=O)c3ccc(C(F)(F)F)cc3)nc2c1 | 1.4 (≈ 4 µM) | 0.45 (≈ 1.28 µM) | 1.36 (≈ 3.88 µM) | inactive |  |
| COc1ccc2sc(NC(=O)c3ccc(C)cc3)nc2c1 | > 10 | > 10 | > 10 |  |  |
| Cc1ccccc1NC(=O)Nc1nc2ccc(F)cc2s1 | > 10 | > 10 | > 10 |  |  |
| Cc1ccc2nc(NC(=O)Nc3cccc([N+](=O)[O-])c3)sc2c1 | > 10 | > 10 | > 10 |  |  |
| COc1ccc(C(=O)Nc2nc3c(OC)cccc3s2)cc1 | 3.46 (≈ 11 µM) | 1.25 (≈ 3.98 µM) | 2.11 (≈ 6.71 µM) |  | 7.8 |
| COc1cccc2sc(NC(=O)c3ccc([N+](=O)[O-])cc3)nc12 | > 10 | > 10 | > 10 |  |  |
| COc1ccc2sc(NC(=O)c3ccc(C#N)cc3)nc2c1 | > 10 | > 10 | > 10 |  |  |
| O=C(Nc1cccc([N+](=O)[O-])c1)Nc1nc2ccc(F)cc2s1 | 0.83 (≈ 2.5 µM) | 0.89 (≈ 2.68 µM) | 1.96 (≈ 5.9 µM) |  | 7.9 |
| Cc1cc2nc(NC(=O)Nc3ccccc3C)sc2cc1C | 0.18 (≈ 0.578 µM) | 0.1 (≈ 0.321 µM) | 0.18 (≈ 0.578 µM) |  | 14.9 |
| COc1cccc2c1C(=O)c1c(O)c3c(c(O)c1C2=O)C[C@@](O)(C(=O)CO)C[C@@H]3O[C@H]1C[C@H](N)[C@H](O)[C@H](C)O1 [DOXORUBICIN] | 0.11 (≈ 0.202 µM) | 0.39 (≈ 0.718 µM) | 0.07 (≈ 0.129 µM) |  |  |
| Cc1cc(C)c2sc(NC(=O)c3ccc([N+](=O)[O-])cc3)nc2c1 | 1.32 (≈ 4.03 µM) | 0.29 (≈ 0.886 µM) | 1.74 (≈ 5.32 µM) | inactive |  |
| COc1ccc2nc(NC(=O)c3ccc(C)cc3)sc2c1 | > 10 | > 10 | > 10 |  |  |
| COc1cccc2sc(NC(=O)c3ccc(C#N)cc3)nc12 | > 10 | > 10 | > 10 |  |  |
| Cc1cc(C)c2sc(NC(=O)c3ccc(C#N)cc3)nc2c1 | 0.62 (≈ 2.02 µM) | 0.48 (≈ 1.56 µM) | 1.18 (≈ 3.84 µM) | inactive |  |
| COc1ccc(C(=O)Nc2nc3cc(OC)ccc3s2)cc1 | > 10 | > 10 | > 10 |  |  |
| COc1ccc2sc(NC(=O)c3ccc([N+](=O)[O-])cc3)nc2c1 | > 10 | > 10 | > 10 |  |  |
| COc1cccc2sc(NC(=O)c3ccc(C)cc3)nc12 | > 10 | 0.86 (≈ 2.88 µM) | 2.01 (≈ 6.74 µM) |  | 37 |
| COc1ccc2sc(NC(=O)c3ccc(C(F)(F)F)cc3)nc2c1 | > 10 | > 10 | > 10 |  |  |
| O=C(Nc1cccc([N+](=O)[O-])c1)Nc1nc2ccc(Cl)cc2s1 | 1.03 (≈ 2.95 µM) | 0.82 (≈ 2.35 µM) | 2.21 (≈ 6.34 µM) | inactive |  |
| O=C(Nc1nc2ccc(F)cc2s1)Nc1ccccc1F | > 10 | > 10 | > 10 |  |  |
| COc1ccc(NC(=O)Nc2nc3ccc(F)cc3s2)cc1 | > 10 | > 10 | > 10 |  |  |
| Cc1ccc(C(=O)Nc2nc3cc(C)cc(C)c3s2)cc1 | 2.37 (≈ 8 µM) | 0.44 (≈ 1.48 µM) | 2.17 (≈ 7.32 µM) |  |  |
| O=C(Nc1nc2ccc(C(F)(F)F)cc2s1)c1ccc([N+](=O)[O-])cc1 | > 10 | > 10 | > 10 |  |  |
| COc1ccc(C(=O)Nc2nc3cc(C)cc(C)c3s2)cc1 | > 10 | 1.03 (≈ 3.3 µM) | > 10 |  |  |

From ChEMBL document CHEMBL1140960, “Synthesis of amide and urea derivatives of benzothiazole as Raf-1 inhibitor” (2008)
